For test [1], the system named is Bacteria. Nature of the test: Inhibition of bacterial VIM-2 (unknown origin) assessed as Zn(II) content in protein at >5 uM by overnight equilibrium dialysis. In outline:
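VIM-2 or NDM-1 (3 μM final) in 50 mM HEPES pH 7.5 mixed with compound at 0–48 μM. Incubated 1 h on ice, then dialysed overnight at 4 °C against 50 mM HEPES pH 7.5. Zn(II) content measured by atomic absorption at 213.86 nm against a zinc standard curve. Each point averages three samples.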
(In equilibrium dialysis free small molecules cross a membrane that holds back macromolecules.)

Test [2] has as its system Bacteria. As to the kind of experiment: Binding affinity to bacterial VIM-2 (unknown origin) assessed as association constant by isothermal calorimetric assay. The method, boiled down:
(§1)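 ITC at 25 °C. VIM-2 at 19 μM in 10 mM HEPES-NaOH, 0.15 M NaCl, pH 7.5 with DMSO matched to 1%, titrated with compound at 200 μM: one 0.5 μL injection, then 19 × 2 μL at 150 s intervals. Buffer dilution heats subtracted. Nonlinear fit gives n, Ka and ΔH°; values regarded as apparent.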
For orientation: In ITC the heat of successive injections is recorded.

A short description of test [3]: Binding affinity to bacterial VIM-2 (unknown origin) assessed as dissociation constant by isothermal calorimetric assay. Also noted: species or system Bacteria. In outline:
as §1

Test [4] has as its system Bacteria. Nature of the test: Binding affinity to bacterial VIM-2 (unknown origin) assessed as Gibbs free energy by isothermal calorimetric assay. In outline: as §1
Test [5] relates to Bacteria. Nature of the test: Binding affinity to bacterial VIM-2 (unknown origin) assessed as change in enthalpy by isothermal calorimetric assay. In outline: as §1
For test [6], the system named is Bacteria. As to the kind of experiment: Binding affinity to bacterial VIM-2 (unknown origin) assessed as change in entropy by isothermal calorimetric assay. In outline:
as §1

Test [7] has as its system Klebsiella pneumoniae. Nature of the test: Antimicrobial activity against blaVIM-1-producing multidrug-resistant Klebsiella pneumoniae 7023 clinical isolate assessed as meropenem MIC using cation-adjusted Mueller-Hinton broth at 32 ug/ml by broth microdilution method (reference value: […] ug/ml). The format is functional. The note with it: dose 32 µg/ml. In outline:
(§2)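 Checkerboard broth microdilution in cation-supplemented Mueller–Hinton broth, inoculum 5×10^4 CFU/well, per CLSI. […] The average fractional inhibitory concentration index was computed from the checkerboard.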

For test [8], the system named is Klebsiella pneumoniae. As to the kind of experiment: Antimicrobial activity against blaVIM-1-producing multidrug-resistant Klebsiella pneumoniae 7023 clinical isolate assessed as meropenem MIC using cation-adjusted Mueller-Hinton broth at 16 ug/ml by broth microdilution method (reference value: […] ug/ml). The format is functional. The note with it: dose 16 µg/ml. In outline: as §2
(In general: In broth dilution the organism is exposed to a series of concentrations in liquid medium.)

Test [9] has as its system Klebsiella pneumoniae. As to the kind of experiment: Antimicrobial activity against blaVIM-1-producing multidrug-resistant Klebsiella pneumoniae 7023 clinical isolate assessed as meropenem MIC using cation-adjusted Mueller-Hinton broth at 4 ug/ml by broth microdilution method (reference value: […] ug/ml). The format is functional. The note with it: dose 4 µg/ml. The method, boiled down:
as §2

For test [10], the system named is Klebsiella pneumoniae. As to the kind of experiment: Antimicrobial activity against blaVIM-1-producing multidrug-resistant Klebsiella pneumoniae 7023 clinical isolate assessed as meropenem MIC using cation-adjusted Mueller-Hinton broth at 2 ug/ml by broth microdilution method (reference value: […] ug/ml). The format is functional. The note with it: dose 2 µg/ml. The method, boiled down:
as §2

Test [11] concerns Klebsiella pneumoniae. Nature of the test: Antimicrobial activity against blaVIM-1-producing multidrug-resistant Klebsiella pneumoniae 7023 clinical isolate assessed as meropenem MIC using cation-adjusted Mueller-Hinton broth at 1 ug/ml by broth microdilution method (reference value: […] ug/ml). Particulars: dose 1 µg/ml. The format is functional. In outline: as §2
Test [12] has as its system Klebsiella pneumoniae. Nature of the test: Antimicrobial activity against blaVIM-1-producing multidrug-resistant Klebsiella pneumoniae 7023 clinical isolate assessed as meropenem MIC using cation-adjusted Mueller-Hinton broth at 0.5 ug/ml by broth microdilution method (reference value: […] ug/ml). The format is functional. The note with it: dose 0.5 µg/ml. In outline: as §2

The subject of test [13] is Klebsiella pneumoniae. Nature of the test: Antimicrobial activity against blaVIM-4-producing multidrug-resistant Klebsiella pneumoniae VA-416/02 clinical isolate assessed as meropenem MIC using cation-adjusted Mueller-Hinton broth at 32 ug/ml by broth microdilution method (reference value: […] ug/ml). Particulars: dose 32 µg/ml. The format is functional. In outline: as §2

The test system of test [14] is Klebsiella pneumoniae. As to the kind of experiment: Antimicrobial activity against blaVIM-4-producing multidrug-resistant Klebsiella pneumoniae VA-416/02 clinical isolate assessed as meropenem MIC using cation-adjusted Mueller-Hinton broth at 8 ug/ml by broth microdilution method (reference value: […] ug/ml). The format is functional. Particulars: dose 8 µg/ml. The method, boiled down: as §2

For test [15], the system named is Klebsiella pneumoniae. Nature of the test: Antimicrobial activity against blaVIM-4-producing multidrug-resistant Klebsiella pneumoniae VA-416/02 clinical isolate assessed as meropenem MIC using cation-adjusted Mueller-Hinton broth at 4 ug/ml by broth microdilution method (reference value: […] ug/ml). The format is functional. Particulars: dose 4 µg/ml. The method, boiled down:
as §2

The subject of test [16] is Escherichia coli. As to the kind of experiment: Antimicrobial activity against blaNDM-1-producing multidrug-resistant Escherichia coli SI-004 clinical isolate assessed as meropenem MIC using cation-adjusted Mueller-Hinton broth at 16 ug/ml by broth microdilution method (reference value: 64 ug/ml). The note with it: dose 16 µg/ml. The format is functional. The method, boiled down: as §2

For test [17], the system named is Escherichia coli. As to the kind of experiment: Antimicrobial activity against blaNDM-1-producing multidrug-resistant Escherichia coli SI-004 clinical isolate assessed as meropenem MIC using cation-adjusted Mueller-Hinton broth at 8 ug/ml by broth microdilution method (reference value: 64 ug/ml). The format is functional. The note with it: dose 8 µg/ml. The method, boiled down: as §2

The test system of test [18] is Escherichia coli. As to the kind of experiment: Antimicrobial activity against blaNDM-1-producing multidrug-resistant Escherichia coli SI-004 clinical isolate assessed as meropenem MIC using cation-adjusted Mueller-Hinton broth at 4 ug/ml by broth microdilution method (reference value: 64 ug/ml). Particulars: dose 4 µg/ml. The format is functional. The method, boiled down:
as §2

Test [19] relates to Escherichia coli. As to the kind of experiment: Antimicrobial activity against blaNDM-1-producing multidrug-resistant Escherichia coli SI-004 clinical isolate assessed as meropenem MIC using cation-adjusted Mueller-Hinton broth at 2 ug/ml by broth microdilution method (reference value: 64 ug/ml). The note with it: dose 2 µg/ml. The format is functional. In outline:
as §2

Test [20] deals with Escherichia coli. As to the kind of experiment: Antimicrobial activity against blaNDM-1-producing multidrug-resistant Escherichia coli SI-004 clinical isolate assessed as meropenem MIC using cation-adjusted Mueller-Hinton broth at 1 ug/ml by broth microdilution method (reference value: 64 ug/ml). The note with it: dose 1 µg/ml. The format is functional. The method, boiled down:
as §2

In test [21] the test system is Escherichia coli. Nature of the test: Antimicrobial activity against blaNDM-1-producing multidrug-resistant Escherichia coli SI-004 clinical isolate assessed as meropenem MIC using cation-adjusted Mueller-Hinton broth at 0.5 ug/ml by broth microdilution method (reference value: 64 ug/ml). The format is functional. Particulars: dose 0.5 µg/ml. The method, boiled down:
as §2

For test [22], the system named is Bacteria. Nature of the test: Inhibition of bacterial Metallo-beta-lactamase VIM-1 (unknown origin) at 100 uM relative to control. In outline:
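Reporter-substrate assay with purified MBL (1–70 nM final) in 50 mM HEPES pH 7.5 at 30 °C. […] Inhibitor 0.5–1000 μM final. Ki derived from the v0/vi vs [I] slope assuming competitive inhibition, or from a Dixon plot. Ki given when inhibition >70%, otherwise % inhibition at 100 μM. Triplicate.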

The source made the active and inactive calls. The calls are words filed in the database; no cut-off is given here.

A word on the inhibition: it is the change of the read-out against control, counted positive when it falls. For `O=C(O)[C@H](CCCn1c(-c2ccccc2)n[nH]c1=S)N(Cc1ccccn1)Cc1ccccn1`, the inhibition result with Bacteria [1] is “Active”.
As a reminder, the Kd is the free concentration of one partner at which half of the binding sites on the other are occupied at equilibrium, for simple one-to-one binding. A word on the MIC: it is the lowest concentration found to suppress growth. Regarding `O=C(O)[C@H](CCCn1c(-c2ccccc2)n[nH]c1=S)N(Cc1c[nH]cn1)Cc1c[nH]cn1`, the Ka with Bacteria [2] was 1.4 10^6/M. Moreover, in [3], the Kd was 0.7 µM. Moreover, the deltaG with Bacteria [4] was -35.1 kJ/mol. Also, the deltaH in the test on Bacteria [5] was -41 kJ/mol. Moreover, the TdeltaS in the test with Bacteria [6] is -5.86 kJ/mol. The MIC came to 0.03 mg/L with Klebsiella pneumoniae [7]; 0.06 mg/L with Klebsiella pneumoniae [8]; 2 mg/L in the test on Klebsiella pneumoniae [9]; 4 mg/L in the test with Klebsiella pneumoniae [10]; 8 mg/L in the test on Klebsiella pneumoniae [11]; 16 mg/L in the test on Klebsiella pneumoniae [12]. Besides, the MIC in the test on Klebsiella pneumoniae [13] worked out at 0.03 mg/L; in the test on Klebsiella pneumoniae [14], 1 mg/L; in the test with Klebsiella pneumoniae [15], 2 mg/L; in the test on Escherichia coli [16] it was 0.06 mg/L; with Escherichia coli [17] it was 32 mg/L; in the test on Escherichia coli [18] it was 32 mg/L. Besides, the MIC with Escherichia coli [19], with Escherichia coli [20] and with Escherichia coli [21] was 64 mg/L each time. In the test with Bacteria [22], this compound showed an inhibition of 57%.

The record behind these values is ChEMBL document CHEMBL5236609, “Optimization of 1,2,4-Triazole-3-thiones toward Broad-Spectrum Metallo-β-lactamase Inhibitors Showing Potent Synergistic Activity on VIM- and NDM-1-Producing Clinical Isolates” (J Med Chem, 2022).
